One assay deals with MrgprA3. Briefly: Calcium imaging of MrgprA3-expressing CHO cells. The format is cell-based, mouse. The note with it: chloroquine 100 µM; n = 155 cells. The procedure, abridged:
(§1)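 Each receptor was transfected individually into CHO cells. Cells were loaded with fura-2 acetoxymethyl ester for 45 min at 37°C, washed, and imaged at 340- and 380-nm excitation to detect intracellular free Ca2+. There were at least three independent experiments, with at least 100 cells analysed each time.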

Assay [1] concerns WT DRG neurons electroporated with siRNA. Briefly: Calcium imaging of WT DRG neurons electroporated with siRNA. The format is cell-based, mouse. The following applies: CQ 1 mM.
The target of assay [2] is T1, MrgprC11 (Mus musculus, UniProt Q8CIP3).
T1 sequence (Q8CIP3 1-322): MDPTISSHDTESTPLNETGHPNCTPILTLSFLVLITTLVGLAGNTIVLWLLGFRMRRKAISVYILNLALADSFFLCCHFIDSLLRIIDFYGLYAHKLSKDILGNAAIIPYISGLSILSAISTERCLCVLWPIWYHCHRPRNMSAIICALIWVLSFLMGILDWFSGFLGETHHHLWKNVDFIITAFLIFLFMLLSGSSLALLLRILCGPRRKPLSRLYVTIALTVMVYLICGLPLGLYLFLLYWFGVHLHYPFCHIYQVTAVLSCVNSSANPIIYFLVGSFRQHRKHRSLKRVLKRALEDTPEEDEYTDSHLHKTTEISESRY
Briefly: Calcium imaging of MrgprC11-expressing CHO cells. The format is cell-based. The following applies: for activation of MrgprC11 (calcium response): MrgprC11-expressing CHO cells, concentration not given.

A further assay has as its system human MrgprX3. The experiment in a line: Calcium imaging of MrgprX3-expressing CHO cells. Type of assay: cell-based. The following applies: Ca^2+ imaging, fig. S4. The method, boiled down:
as §1

The test system of another assay is human MrgprX4. Briefly: Calcium imaging of MrgprX4-expressing CHO cells. Type of assay: cell-based. The following applies: Ca^2+ imaging, fig. S4. The procedure, abridged: as §1
The subject of the next assay is human MrgprX2. The experiment in a line: Calcium imaging of MrgprX2-expressing CHO cells. Type of assay: cell-based. The note with it: Ca^2+ imaging, fig. S4. The method, boiled down:
as §1

In another assay the test system is human subjects. The following applies: ref [5], cited from earlier work.
The next assay relates to human MrgprX1. Briefly: Calcium imaging of MrgprX1-expressing CHO cells. The following applies: Ca^2+ imaging, fig. S4. Type of assay: cell-based. The method, boiled down: as §1
The test system of a further assay is DRG neurons. The experiment in a line: Whole-cell current-clamp recording of cultured DRG neurons. Type of assay: cell-based, mouse. The following applies: n = 6; perfused with 1 mM SLIGRL or BAM(8–22) for 20 s, pH 7.38, room temperature (~25°C).
Assay [3] deals with T1, MrgprC11. The experiment in a line: Calcium imaging of Mrgpr-clusterΔ^−/− DRG neurons electroporated with MrgprC11. The format is cell-based. The following applies: MrgprC11-expressing Mrgpr-clusterΔ^−/− neurons, n = 66; BAM(8–22) 2 µM.
Assay [4] concerns mice. The following applies: cited from earlier work.
For assay [5], the target named is T1, MrgprC11. The note with it: ref [8], [11]; cited from earlier work.
A further assay concerns mouse hindpaws. The experiment in a line: Thermal hyperalgesia, paw withdrawal latency to radiant heat. The format is in vivo. The note with it: trypsin 100 ng, 10 µl, intraplantar; WT n = 7, Mrgpr-clusterΔ^−/− n = 8, PAR2^−/− n = 10.
Assay [6] concerns mice. Briefly: Scratching behavior after injection into the nape of the neck. Type of assay: in vivo, mouse. The note with it: trypsin 200 µg, 50 µl, PAR2^−/− n = 6 vs WT n = 6. The method, boiled down:
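Male mice aged 2 to 3 months (20 to 30 g) were backcrossed to C57BL/6 for at least 10 generations and scored blind to genotype. A scratching bout was continuous hindpaw scratching directed at the injection site. Bouts were counted in 5-min intervals over a 30-min observation period after injection.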

Entries after “also recorded” stand apart in the source; their conditions may differ.

In the case of `CCN(CC)CCCC(C)Nc1ccnc2cc(Cl)ccc12` (stereo not shown) [chloroquine], the “calcium response, MrgprA3-expressing CHO cells” value in the assay on MrgprA3 was “could be activated by chloroquine; also recorded: responded”. For the same molecule, the chloroquine sensitivity entry in [1] (WT DRG neurons + MrgprA3 siRNA) was “abolished the chloroquine response”; in assay [1] (WT DRG neurons + MrgprA3 siRNA, listed as CQ) it was “completely abolished CQ sensitivity”; in assay [1] (WT DRG neurons + MrgprC11 siRNA, n = 7 CQ-sensitive neurons), “still sensitive”.

As to LRGILS-NH2, the “activation of MrgprC11 (calcium response)” value on MrgprC11 [2] was “None of these derivatives induced significant calcium responses in cells”.

For the molecule SLIGKV, in the assay with human MrgprX3, the “calcium response, MrgprX3-expressing CHO cells” value is recorded as “insensitive to the peptide”. The “calcium response, MrgprX4-expressing CHO cells” value in the assay with human MrgprX4 is given as “insensitive to the peptide”. The “calcium response, MrgprX2-expressing CHO cells” value in the assay with human MrgprX2 is “exhibited a response”. Moreover, the “itch in human subjects” value with human subjects (intracutaneous injection, low millimolar range) is recorded as “provokes itch in human subjects”. Moreover, in the assay on human MrgprX1, the “calcium response, MrgprX1-expressing CHO cells” value is listed as “insensitive to the peptide”.

For “SLIGRL [SLIGRL without amidation (−NH2)]”, the “activation of MrgprC11 (calcium response)” value on MrgprC11 [2] was “None of these derivatives induced significant calcium responses in cells”.

With “bovine adrenal medulla peptide [BAM(8–22)]”, the “action potentials evoked in SLIGRL-sensitive WT DRG neurons” value in the assay with DRG neurons is “All of them also generated action potentials”. The “increase in [Ca^2+]i” value on MrgprC11 [3] is “showed increased [Ca^2+]i”. The “evoked scratching in Mrgpr-clusterΔ^−/− mice” value with mice [4] (Mrgpr-clusterΔ^−/− mice, ref [8]) is reported as “reduced”. For the same molecule, in the assay with mice [4] (ref [8]), the Mrgpr-dependent scratching response result was “induces an Mrgpr-dependent scratching response”. For the same molecule, the “agonism at MrgprC11” value at MrgprC11 [5] is on record as “specific agonist for MrgprC11”. The “calcium response, MrgprC11-expressing CHO cells” value on MrgprC11 [2] (BAM(8–22) 2 µM, n = 150 cells) was “responded”.

For trypsin, in the assay with mouse hindpaws, the “trypsin-induced thermal hyperalgesia (paw withdrawal latency)” value is “comparable among wild-type, Mrgpr knockout, and PAR2 knockout mice; also recorded: comparable among the three groups”. Besides, the “scratching response to trypsin in mice” value in the assay on mice [4] (injection into nape of neck, ref [4]) is on record as “induces a scratching response”. The “scratching behavior in mice” value in the assay with mice [4] (intradermal injection, ref [3], [4]) is “elicit scratching behavior in mice”. In the assay on mice [6], the “trypsin-induced scratching in PAR2^−/− mice” value is given as “significantly stronger in PAR2^−/− mice; also recorded: scratched significantly more than did wild-type controls”. Also, in the assay on human subjects (skin application, [6]), the itch in humans entry is “induces itch in humans”.
